Screens as filed in PubChem.
Hits are enriched below; roughly 5.3% of the tested compounds scored in any of these assays.
Calb FLC – C. albicans growth modulation with fluconazole; growth inhibition, % (no concentration beside the values); actives 0.57% (n = 300,000); C. albicans CaCi-2 (fluconazole-resistant clinical isolate) + fluconazole, Alamar Blue growth, 48 h;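 active = growth inhibition above about 58% in most replicates, limit read from the data, passing the limit was not always enough; inconclusive = exactly half the replicates above a set limit; inactive = most replicates below a set limit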;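 note: all wells also contain fluconazole at 8 µg/ml as a sub-toxic cotreatment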
Mdm2 MdmX PPI – human Mdm2/MdmX binding inhibition | O15151+Q00987 | SaOS-2 split-luciferase Mdm2/MdmX complementation, luminescence | inhibition, % at 8 µM | actives 3% (n = 330,000);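 active = inhibition of at least 50% at 8 µM in the primary screen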
Target sequence (O15151 whole entry, looked up): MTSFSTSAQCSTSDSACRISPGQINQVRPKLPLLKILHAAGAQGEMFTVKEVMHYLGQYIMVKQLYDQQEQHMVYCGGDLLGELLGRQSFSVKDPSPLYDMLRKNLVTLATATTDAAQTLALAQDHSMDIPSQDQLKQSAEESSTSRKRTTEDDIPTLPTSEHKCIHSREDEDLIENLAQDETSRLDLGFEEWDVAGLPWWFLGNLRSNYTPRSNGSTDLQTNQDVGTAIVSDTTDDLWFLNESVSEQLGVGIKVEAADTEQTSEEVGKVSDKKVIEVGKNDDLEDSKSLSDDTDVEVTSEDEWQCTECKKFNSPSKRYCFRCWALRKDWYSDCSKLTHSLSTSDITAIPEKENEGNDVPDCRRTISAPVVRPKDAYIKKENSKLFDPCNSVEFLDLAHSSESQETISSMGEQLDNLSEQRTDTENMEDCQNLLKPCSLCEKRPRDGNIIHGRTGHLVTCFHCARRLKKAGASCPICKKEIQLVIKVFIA
Target sequence (Q00987 whole entry, looked up): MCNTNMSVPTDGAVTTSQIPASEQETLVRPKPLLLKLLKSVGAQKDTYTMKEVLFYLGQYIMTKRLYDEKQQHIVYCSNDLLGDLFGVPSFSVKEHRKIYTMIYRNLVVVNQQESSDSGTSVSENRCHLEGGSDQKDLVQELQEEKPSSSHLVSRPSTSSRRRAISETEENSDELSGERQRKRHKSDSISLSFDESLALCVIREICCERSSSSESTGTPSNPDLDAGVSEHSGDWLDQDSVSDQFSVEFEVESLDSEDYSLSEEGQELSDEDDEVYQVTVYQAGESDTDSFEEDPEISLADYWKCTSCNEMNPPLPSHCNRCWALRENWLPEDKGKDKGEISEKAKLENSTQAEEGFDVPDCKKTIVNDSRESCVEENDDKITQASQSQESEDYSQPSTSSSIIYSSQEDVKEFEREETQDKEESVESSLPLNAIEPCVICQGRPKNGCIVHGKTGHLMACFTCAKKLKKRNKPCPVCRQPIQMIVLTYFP
Beta cell apopt – beta cell apoptosis inhibition. INS-1E cytokine-induced death, ATP luminescence, 48 h; percent of positive-control rescue, neutral wells zero. protection from apoptosis, % (no concentration beside the values). actives 0.8% (n = 300,000);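 active = Every replicate reaches about 75%, or at least half do and their mean reaches it too, limit read from the data; inconclusive = At least half of replicates reach the limit but their mean does not; inactive = Under half of replicates reach the limit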;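 note: higher means more ATP so stronger rescue from cytokine killing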
NLRP3 yeast inh – blocks the NALP3 inflammasome reconstituted in yeast; actives 0.39% (n = 330,000); Yeast reconstituted NLRP3/ASC/caspase-1, beta-gal luminescence, 24 h; AID 2825; inhibition, % at 10 µM;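 active = inhibition of 50% or more; inactive = inhibition below 50%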
T cruzi inh – blocks replication of Trypanosoma cruzi | AID 1885 | actives 1.4% (n = 300,000) | inhibition, % (no concentration beside the values) | T. cruzi beta-gal in NIH3T3, luminescence, 90 h;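 active = mean inhibition across valid replicates above about 55%, limit read from the data; inconclusive = mean below that limit but half or more replicates reach it; inactive = mean below it, under half of replicates reach it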;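 note: signal also drops with host cell toxicity which is not excluded here; higher percent means less beta-gal luminescence so fewer parasites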
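Incubation – ≥90 h infection period, 3 h prior cell attachment · System – NIH/3T3 fibroblasts plus reporter T. cruzi · Doses – compound pinned at 50 nL/well, DMSO · Read-out basis – percent inhibition of parasite-derived β-gal signal · Signal – luminescent β-galactosidase signal after 60 min lysis · Also added – 5000 T. cruzi trypomastigotes/well · Medium – Low-serum DMEM with 2% FBS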
CSC inhib – blocks cancer stem cells. AID 2717. actives 1.1% (n = 300,000). cancer stem cell-like cells viability, luminescence. inhibition, % at 7.5 µM; in the data active = inhibition above about 75%; inconclusive = no clear call, values can overlap the other calls; tested in HMLE shEcad cells
Numbers stand for hits; 0 = inactive; ? = inconclusive; - = not tested or not shown.

SMILES	Calb FLC	Mdm2 MdmX PPI	Beta cell apopt	NLRP3 yeast inh	T cruzi inh	CSC inhib
CC1(C)C(C=C(Cl)Cl)C1C(=O)Nc1ccc([N+](=O)[O-])cc1 (stereo not given)	-	-	96.2	-	-	0
COc1ccccc1Nc1nc(N)nc(CSC(=S)N2CCN(c3ccccc3)CC2)n1	0	0	0	0	63	0
O=C(NCCO)c1ccc2[nH]c3ccccc3c2c1	0	0	0	0	0	0
CCOC(=O)c1c(NC(=S)N2CCN(C)CC2)sc(C)c1-c1ccccc1	0	0	0	0	61.3	0
S=c1[nH]nc(C2CCCCC2)n1/N=C/c1ccc(Br)cc1	0	0	-	0	0	-
C=CCN(C(=O)CSc1nc2c(sc3ccccc32)c(=O)n1CCN(CC)CC)c1ccccc1	0	0	0	0	82	-
Cc1ccc2c(c1)Sc1c(ccc3ccccc13)N2	0	0	104	0	0	0
O=C(COC(=O)CSc1nnc(-c2ccc(Cl)cc2)o1)Nc1cc(Cl)ccc1Cl	0	0	0	0	0	0
Nc1cc(=O)[nH]c(SCC(=O)Nc2ccc(S(=O)(=O)N3CCCCC3)cc2)n1	0	0	0	0	0	-
COc1ccc(Oc2cn[nH]c2-c2ccc(O)cc2O)cc1	0	0	0	0	0	0
Cc1oc2c(C)c(O)ccc2c(=O)c1-c1cnn(-c2ccccc2)c1	0	0	0	0	0	0
CC(C(=O)NCC1CCCCC1)N(C)Cc1ccc(Cl)cc1 (stereo not given)	0	0	0	0	0	0
Cc1noc(C)c1CSCC(=O)Nc1cc(S(=O)(=O)N2CCOCC2)ccc1OCC(F)(F)F	0	0	0	0	0	-
CCOc1cc(S(=O)(=O)N2CCC(Cc3ccccc3)CC2)c(OCC)cc1-n1cnnn1	0	0	0	0	67.1	0
CCc1cccc(C)c1NC(=O)COC(=O)c1c2c(nc3ccccc13)/C(=C\c1cccs1)CCC2	0	0	0	0	59	0
Cc1cc(COC(=O)C2N3C(=O)[C@@H](NC(=O)COc4ccccc4)[C@H]3SC2(C)C)on1 (stereo not given in full)	0	0	0	0	0	0
O=C(Nc1ccc(F)c(Cl)c1)C1CCCN(c2cnccn2)C1 (stereo not given)	0	0	0	0	61	0
O=C(Cc1ccc(Br)cc1)Nc1ncc([N+](=O)[O-])s1	0	0	0	0	60.2	0
CCn1c(C)cc(/C=C2\NC(=O)N(Cc3ccc(Cl)cc3)C2=O)c1C	0	0	0	0	55.4	0
CCCCN1C(=O)/C(=C2\SC(N3CCCCC3)=NC2=O)c2ccccc21	0	0	80	0	0	0
Cc1ccc(S(=O)(=O)Nc2cc(Cl)c(O)c3ncccc23)cc1	0	0	109.7	0	0	0
COC(=O)[C@H](CC(C)C)N(Cc1ccccc1)S(=O)(=O)N(Cc1ccccc1)[C@@H](CC(C)C)C(=O)OC	-	0	121.4	0	-	0
O=C(c1cccc(C(=O)N2CCN(c3ccccc3F)CC2)c1)N1CCN(c2ccccc2F)CC1	0	0	0	0	0	0
Cc1cc(C(=O)OCC(=O)Nc2ccc(S(N)(=O)=O)cc2)c2ccccc2n1	127	0	0	0	0	0
CC1CCCCN1Cc1nc2c(c(=O)n(C)c(=O)n2C)n1Cc1c(F)cccc1Cl (stereo not given)	-	0	0	0	-	77
SMILES	Calb FLC	Mdm2 MdmX PPI	Beta cell apopt	NLRP3 yeast inh	T cruzi inh	CSC inhib
Clc1ccccc1-c1ncc2ccccn12	0	0	0	0	57.1	0
COc1cccc2sc(=NC(=O)CS(=O)(=O)c3ccc(Cl)cc3)n(C)c12	99	0	-	0	60	0
CCc1ccc(CN(C)CCc2ccccn2)cc1	0	0	0	0	63.2	0
C/C(=N\Nc1cc(N2CCOCC2)nc(C)n1)c1cccc([N+](=O)[O-])c1	0	0	0	0	0	0
CN(C)CCN(C(=O)c1cc(Cl)sc1Cl)c1nc2ccc(F)cc2s1	0	0	0	0	56.1	0
Cc1cccc(OCC(=O)Nc2ccccc2N2CCCC2)c1C	0	0	0	0	0	79.9
CC(/C=C1\SC(=S)N(NC(=O)c2ccc(C)cc2)C1=O)=C\c1ccccc1	0	0	-	0	0	0
CC1Oc2cc3oc4c(O)c(O)ccc4c(=O)c3c(O)c2C1(C)C (stereo not given)	96.6	0	0	0	0	0
COC(=O)c1cc(COC(=O)CNC(=O)c2cccc(C)c2)oc1C	-	0	0	0	-	-
Cc1ccc(NC(=S)NNc2ncc(C(F)(F)F)cc2Cl)c(C)c1	0	0	0	0	0	0
Cc1cc(C(=O)CN2C(=O)C(=O)N(Cc3ccccc3)C2=O)c(C)n1Cc1ccc(F)cc1	-	0	0	0	-	-
CCS(=O)(=O)Nc1ccc(-c2cc(-c3ccccc3)c3cc(C)ccc3n2)cc1	0	-	0	-	0	85.2
COC(=O)[C@H](Cc1ccccc1)NC(=O)N1CCN(Cc2ccccc2)CC1	0	0	0	0	0	0
CCOC(=O)c1cnc2nc(N3CCOCC3)nn2c1N	?	0	0	0	0	0
NC(=O)CC(NC(=O)c1ccc(Br)cc1)c1ccc(N2CCCCCC2)c([N+](=O)[O-])c1 (stereo not given)	0	0	0	0	0	123
CCCOc1cccc(C(=O)N/N=C/c2coc3ccccc3c2=O)c1	108	0	0	0	-	0
CSCCC1NC2(C(=O)Nc3c(Cl)cccc32)[C@@H]2C(=O)N(C3CCCC3)C(=O)[C@H]12 (stereo not given in full)	0	0	0	0	0	0
CC(C)(C)c1ccc(-c2nc(C#N)c(NCCCn3ccnc3)o2)cc1	0	0	0	0	0	88
COc1cccc2sc(=NC(=O)CCS(=O)(=O)c3ccc(C)cc3)n(C)c12	0	0	-	0	0	0
O=C(NCc1ccco1)/C(=C/c1ccc(C(F)(F)F)cc1)c1nc2ccccc2[nH]1	0	0	0	0	0	0
CC1CCCCN1S(=O)(=O)c1ccc(NC(=O)c2cccc(-n3cnnn3)c2)cc1 (stereo not given)	91	0	0	0	0	-
Cc1ccc(NC2=C/C(=N/S(=O)(=O)c3cccs3)c3ccccc3C2=O)cc1C	0	-	80	-	0	0
Cc1nn(Cc2ccc(C(=O)O)o2)c(C)c1[N+](=O)[O-]	0	0	-	0	0	0
O=C(/C=C/c1ccc(-c2ccccc2)cc1)NCc1cccnc1	0	0	98	0	0	0
O=C(NCc1cccnc1)c1ccc(-c2ccccc2[N+](=O)[O-])o1	0	0	0	0	0	0
SMILES	Calb FLC	Mdm2 MdmX PPI	Beta cell apopt	NLRP3 yeast inh	T cruzi inh	CSC inhib
O=S(=O)(NCCN1CCOCC1)c1ccc(Cl)s1	90	0	0	0	0	0
Cc1ccc(CSc2nnc(-c3ccc4c(c3)OCO4)o2)cc1	0	0	0	0	0	0
CCOC(=O)C1=C(C)N=C2SCCC(=O)N2C1c1ccc(C(=O)OC)cc1 (stereo not given)	0	0	0	0	0	0
O=C(NCc1ccccc1)c1nc2c(nnn2Cc2cccc(Cl)c2)c(=O)[nH]1	0	0	0	0	0	0
COc1ccccc1CN1C[C@@H]2C[C@@H](c3ccc(C)c(C)c3)N3CCC[C@@]23C1=O	0	0	0	0	68	0
Cc1ccc(-c2cn(-c3ccc(OC(F)F)cc3)c3[n+]2CCCCC3)cc1	?	0	99.9	0	0	0
